Key:
MCF7 [1] = experiment: Antiproliferative activity against human MCF7 cells assessed as inhibition of cell growth at 10 uM incubated for 48 hrs by MTT assay; type: functional
Summary of the method: (§1)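 Single-concentration screen: cells (ATCC; 37 °C, 5% CO₂) seeded at 4 × 10⁴ per well, adhered overnight, then treated 48 h at 10 μM. Medium removed, MTT (2.5 mg mL⁻¹) added for 4 h, formazan dissolved in DMSO, absorbance read at 570 nm; percent inhibition versus untreated cells.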

MDA-MB-231 [2] = experiment: Antiproliferative activity against human MDA-MB-231 cells assessed as inhibition of cell growth at 10 uM incubated for 48 hrs by MTT assay; type: functional; summary of the method: as §1
ZR-75-1 [3] = experiment: Antiproliferative activity against human ZR-75-1 cells assessed as inhibition of cell growth at 10 uM incubated for 48 hrs by MTT assay; type: functional; summary of the method: as §1
MDA-MB-231 [4] = experiment: Antiproliferative activity against human MDA-MB-231 cells assessed as inhibition of cell growth incubated for 48 hrs by MTT assay; type: functional, cell-based; details: MDA-MB-231, 48 h
ZR-75-1 [5] = experiment: Antiproliferative activity against human ZR-75-1 cells assessed as inhibition of cell growth incubated for 48 hrs by MTT assay; type: functional, cell-based; details: ZR-75-1, 48 h
MCF7 [6] = experiment: Antiproliferative activity against human MCF7 cells assessed as inhibition of cell growth incubated for 48 hrs by MTT assay; type: functional, cell-based; details: MCF7, 48 h
Summary of the method: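 MCF-7 exposed 48 h to 0.625, 1.25, 2.5, 5, 10, 20 and 40 μM. MTT (2.5 mg mL⁻¹) added for 4 h, medium removed, formazan solubilized in DMSO, absorbance at 570 nm; percent growth inhibition calculated and IC50 derived.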

[7] = Cytotoxicity against human MCF-10A cells assessed as inhibition of cell growth incubated for 24 hrs by MTT assay; type: toxicity, cell-based
Summary of the method: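 Non-tumorigenic MCF-10A breast epithelial cells in 96-well plates (5% CO₂) exposed 24 h to 10, 50 and 100 μM. MTT (2.5 mg mL⁻¹) for 4 h, formazan dissolved in DMSO, absorbance at 570 nm; percent growth inhibition calculated to estimate IC50.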

IC50 (MDA-MB-231 [4]) [µM]	IC50 (MCF7 [6]) [µM]	Compound	inhibition at 10 µM (MCF7 [1]) [%]	inhibition at 10 µM (MDA-MB-231 [2]) [%]	inhibition at 10 µM (ZR-75-1 [3]) [%]	IC50 (ZR-75-1 [5]) [µM]	IC50 at 24 h [7] [µM]
–	–	COc1cc(-n2cnc(-c3ccc4c(c3)OCO4)n2)cc(OC)c1OC	21.2	17.9	–	–	–
–	–	COc1cc(-n2cnc(-c3cccc4ccccc34)n2)cc(OC)c1OC	13.4	22.6	–	–	–
21	5.7	COc1cc(-n2cnc(-c3cccc(N)c3)n2)cc(OC)c1OC	57.6	22.7	12.1	71	–
–	–	COc1cccc(-c2ncn(-c3cc(OC)c(OC)c(OC)c3)n2)c1	16.4	16.4	–	–	–
–	–	COc1ccc(-c2ncn(-c3ccccc3)n2)cc1	0.853	0	0	–	–
–	–	COc1ccc(-n2cnc(-c3ccc(C(F)(F)F)cc3)n2)cc1OC	21.3	15.8	–	–	–
15	5.2	COc1cc(-n2cnc(-c3ccc4nc[nH]c4c3)n2)cc(OC)c1OC	58.5	31.6	21.2	93	> 100
94	11	COc1cc(-n2cnc(-c3cccc(C(F)(F)F)c3)n2)cc(OC)c1OC	48.6	5.77	2.39	98	–
–	–	c1cc2c(cc1-c1ncn(-c3ccc4c(c3)OCO4)n1)OCO2	8.99	17.1	–	–	–
–	–	COc1ccc(-n2cnc(-c3ccc(F)cc3)n2)cc1OC	17.6	16.8	–	–	–
–	–	COc1cc(-n2cnc(-c3cccc(O)c3)n2)cc(OC)c1OC	32.8	10.4	8.54	–	–
–	–	COc1cc(-n2cnc(-c3cc(Cl)cc(Cl)c3)n2)cc(OC)c1OC	0	17.4	–	–	–

Source: ChEMBL document CHEMBL6083223, “Development of di-arylated 1,2,4-triazole-based derivatives as therapeutic agents against breast cancer: synthesis and biological evaluation” (RSC Med Chem, 2024)
